{"data": "Experimental data from different studies", "target": "Serine/threonine-protein kinase WNK1 (WNK1, Homo sapiens, UniProt Q9H4A3)", "note": "Lines come from different studies, so protocols differ."}
{"Structure (SMILES)": "CN(c1ccnc(CNc2nc(Nc3ccc4c(c3)CC(=O)N4)ncc2C(F)(F)F)n1)S(C)(=O)=O", "read-out": "cell-free assay", "method": "competition with immobilised ligand", "concentration": "1 µM", "measurement": "remaining binding", "value": "87%"}
{"Structure (SMILES)": "N[C@@H]1CCN(c2nccc(-c3cnn4ncccc34)n2)C1", "read-out": "binding", "concentration": "1 µM", "measurement": "remaining binding", "value": "100%"}
{"Structure (SMILES)": "CO[C@@H](C)c1c(Nc2ccc([C@H](N(C)C(=O)C3CCS(=O)(=O)CC3)C(F)(F)F)cc2)cnc2cc(Cl)nn12", "read-out": "cell-free assay", "method": "competition with immobilised ligand", "concentration": "1 µM", "measurement": "remaining binding", "value": "100%"}
{"Structure (SMILES)": "CC(C)(O)[C@H]1CC[C@H](Nc2ccc3ncc(-c4cccc(C(F)(F)F)c4)n3n2)CC1", "read-out": "enzyme activity", "mode": "inhibitor", "concentration": "1 µM", "measurement": "remaining activity", "value": "92.6%"}
{"Structure (SMILES)": "CC(C)(C)c1nc2c(s1)c1nc(N)ncc1c1ccc(NS(=O)(=O)c3c(F)cccc3F)c(F)c12", "read-out": "enzyme activity", "mode": "inhibitor", "method": "radiometric", "concentration": "1 µM", "measurement": "remaining activity", "value": "103%"}
{"Structure (SMILES)": "Cc1ccc(C(=O)NCc2ccsc2)cc1C#Cc1cn(C(C)C)c2ncnc(N)c12", "read-out": "enzyme activity", "mode": "inhibitor", "concentration": "1 µM", "measurement": "activity vs control", "value": "92%"}
{"Structure (SMILES)": "COc1cc(Cl)c(C(=O)N[C@@H](CN[C@H]2CC[C@@H](N)CC2)Cc2ccc(C#N)cc2)cc1-c1ccc(CN[C@H](C)c2ccc(C)cc2)o1", "read-out": "enzyme activity", "mode": "inhibitor", "concentration": "1 µM", "measurement": "remaining activity", "value": "109%"}
{"Structure (SMILES)": "CN1CC(Oc2cnc(C#N)cc2-c2ccn3nc(NC(=O)C4CC4)cc3c2)C1", "read-out": "enzyme activity", "mode": "inhibitor", "concentration": "1 µM", "measurement": "inhibition", "value": "17%"}
{"Structure (SMILES)": "Cn1cncc1C1=CN(c2ncnc3[nH]cnc23)CCS1", "read-out": "enzyme activity", "mode": "inhibitor", "method": "radiometric", "concentration": "50 nM", "measurement": "inhibition", "value": "14.1%"}
{"Structure (SMILES)": "Cn1cc(Cl)c2c(Oc3c(F)cc(Nc4cc(Cl)nc(N)n4)cc3F)ccnc21", "read-out": "cell-free assay", "method": "competition with immobilised ligand", "concentration": "0.1 µM", "measurement": "remaining binding", "value": "98%"}
{"Structure (SMILES)": "C[C@@H]1CCN(c2nccc(-c3cnn4ncccc34)n2)C1", "read-out": "binding", "concentration": "1 µM", "measurement": "remaining binding", "value": "92%"}
{"Structure (SMILES)": "FC(F)(F)Oc1cccc(-c2cnc3ccc(-c4ccncc4)nn23)c1", "read-out": "enzyme activity", "mode": "inhibitor", "method": "radiometric", "concentration": "1 µM", "measurement": "activity vs control", "value": "105%"}
{"Structure (SMILES)": "COc1cc(Nc2cnc(C#N)c(O[C@H](C)CN(C)C)n2)ncc1-c1cnn(C)c1", "read-out": "enzyme activity", "mode": "inhibitor", "method": "radiometric", "concentration": "10 µM", "measurement": "remaining activity", "value": "75%"}
{"Structure (SMILES)": "O=C(CSc1nc2nccnc2c(=O)n1CCc1ccccc1)Nc1nccs1", "read-out": "enzyme activity", "mode": "inhibitor", "concentration": "10 µM", "measurement": "inhibition", "value": "1%"}
{"Structure (SMILES)": "COc1ccc2cc(OCC3(C(=O)O)CN(C(=O)c4ccc(F)cc4)C3)ccc2c1", "read-out": "cell-free assay", "method": "competition with immobilised ligand", "concentration": "1 µM", "measurement": "remaining binding", "value": "84%"}
{"Structure (SMILES)": "O=C(Nc1cnn(-c2csc(C(=O)NC3COC3)c2)c1)Nc1c(F)cccc1Cl", "read-out": "enzyme activity", "mode": "inhibitor", "concentration": "5 µM", "measurement": "remaining activity", "value": "93.3%"}
